Data set [1] is described as follows: Serum stability study in normal mouse serum, MALDI-TOF MS. Conditions: 37 °C, result in words. It counts as in vitro ADME.
Data set [2] relates to CT-26 colon carcinoma tumors / M2-like TAMs. The data set can be described thus: In vivo biodistribution study in CT-26 tumor model. Set-up: species or system mouse. Particulars: 20 min after injection, n = 5, result in words. Put shortly:
(§1)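 Female BALB/c mice (6 week-old) received CT-26 cells in the right flank or 4T1 cells in the mammary fat pad, and were used 2 weeks later (tumor diameter ≤1.5 cm). Sulfo-Cy5-labeled test compound (2.24 nmol, PBS/10% DMSO) or PBS was injected retro-orbitally. After 20 min, mice were PBS-perfused. Tumors were enzymatically dissociated, Fc-blocked, stained for CD11b/Ly-6G/F4/80, PFA-fixed and run on flow cytometry. Subsets were compared by one-way ANOVA/Tukey.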

In data set [3] the test system is 4T1 breast carcinoma tumors / M2-like TAMs. The data set can be described thus: In vivo biodistribution study in 4T1 tumor model. Set-up: species or system mouse. Particulars: 20 min after injection, n = 3, result in words. Put shortly:
as §1

Square brackets hold non-standard residues; d marks the D form. Peptide text beside a SMILES is read from it. * marks the point of attachment. Biotin = O=C1N[C@H]2[C@H](CS[C@H]2CCCCC(=O)*)N1

Turning to `CC(=O)N[C@@H](Cc1ccc(O)cc1)C(=O)N[C@@H](CCC(=O)O)C(=O)N[C@@H](CCC(N)=O)C(=O)N[C@@H](CC(=O)O)C(=O)N1CCC[C@H]1C(=O)N[C@@H](Cc1c[nH]c2ccccc12)C(=O)NCC(=O)N[C@H](C(=O)N[C@@H](CCCNC(=N)N)C(=O)N[C@@H](Cc1ccc(O)cc1)C(=O)N[C@@H](Cc1c[nH]c2ccccc12)C(=O)N[C@@H](Cc1ccc(O)cc1)C(=O)NCC(=O)NCC(=O)NCC(=O)N[C@@H](CO)C(=O)N[C@H](CCCCN)C(=O)N[C@H](CCCCN)C(=O)N[C@H](CCCCN)C(=O)N[C@@H](CCCCNC(=O)CCCC[C@@H]1SC[C@@H]2NC(=O)N[C@@H]21)C(N)=O)C(C)C` [AcM2pep(RY)Biotin] (Ac-YEQDPWGVRYWYGGGS[dK][dK][dK]K(Biotin)-NH2), the “protection against endolytic cleavage at the W10/W11 site in serum” value (“protection against endolytic cleavage” for short) in data set [1] was “did not improve serum stability at the W10/W11 site”. For the compound `CC(=O)N[C@@H](Cc1ccc(O)cc1)C(=O)N[C@@H](CCC(=O)O)C(=O)N[C@@H](CCC(N)=O)C(=O)N[C@@H](CC(=O)O)C(=O)N1CCC[C@H]1C(=O)N[C@@H](Cc1c[nH]c2ccccc12)C(=O)NCC(=O)N[C@H](C(=O)N[C@@H](CCCCN)C(=O)N[C@@H](Cc1c[nH]c2ccccc12)C(=O)N[C@@H](Cc1c[nH]c2ccccc12)C(=O)N[C@@H](Cc1ccc(O)cc1)C(=O)NCC(=O)NCC(=O)NCC(=O)N[C@@H](CO)C(=O)N[C@@H](CCCCN)C(=O)N[C@@H](CCCCN)C(=O)N[C@@H](CCCCN)C(=O)N[C@@H](CCCCNC(=O)CCCC[C@@H]1SC[C@@H]2NC(=O)N[C@@H]21)C(N)=O)C(C)C` [AcM2pepBiotin] (Ac-YEQDPWGVKWWYGGGSKKKK(Biotin)-NH2), in data set [1], the overall serum stability result was “did not improve the overall serum stability” and the “resistance to N-terminal (exolytic) degradation in serum” value was “resistant to N-terminal degradation”. As for `CC(=O)N[C@@H](Cc1ccc(O)cc1)C(=O)N[C@@H](CCC(=O)O)C(=O)N[C@@H](CCC(N)=O)C(=O)N[C@@H](CC(=O)O)C(=O)N1CCC[C@H]1C(=O)N[C@@H](Cc1c[nH]c2ccccc12)C(=O)NCC(=O)N[C@H](C(=O)N[C@@H](CCCNC(=N)N)C(=O)N[C@@H](Cc1c[nH]c2ccccc12)C(=O)N[C@@H](Cc1c[nH]c2ccccc12)C(=O)N[C@@H](Cc1ccc(O)cc1)C(=O)NCC(=O)NCC(=O)NCC(=O)N[C@@H](CO)C(=O)N[C@@H](CCCCN)C(=O)N[C@@H](CCCCN)C(=O)N[C@@H](CCCCN)C(=O)N[C@@H](CCCCNC(=O)CCCC[C@@H]1SC[C@@H]2NC(=O)N[C@@H]21)C(N)=O)C(C)C` [K9R] (Ac-YEQDPWGVRWWYGGGSKKKK(Biotin)-NH2), in data set [1], the “protection against endolytic cleavage” value is reported as “did not confer protection at the W10/W11 site”. Still for that read-out and setting: next, `CC(=O)N[C@@H](Cc1ccc(O)cc1)C(=O)N[C@@H](CCC(=O)O)C(=O)N[C@@H](CCC(N)=O)C(=O)N[C@@H](CC(=O)O)C(=O)N1CCC[C@H]1C(=O)N[C@@H](Cc1c[nH]c2ccccc12)C(=O)NCC(=O)N[C@H](C(=O)N[C@@H](CCCCN)C(=O)N1CCC[C@H]1C(=O)N[C@@H](Cc1c[nH]c2ccccc12)C(=O)N[C@@H](Cc1ccc(O)cc1)C(=O)NCC(=O)NCC(=O)NCC(=O)N[C@@H](CO)C(=O)N[C@H](CCCCN)C(=O)N[C@H](CCCCN)C(=O)N[C@H](CCCCN)C(=O)N[C@@H](CCCCNC(=O)CCCC[C@@H]1SC[C@@H]2NC(=O)N[C@@H]21)C(N)=O)C(C)C` [W10P] (Ac-YEQDPWGVKPWYGGGS[dK][dK][dK]K(Biotin)-NH2): “did not confer protection at the W10/W11 site”; `CC(=O)N[C@@H](Cc1ccc(O)cc1)C(=O)N[C@@H](CCC(=O)O)C(=O)N[C@@H](CCC(N)=O)C(=O)N[C@@H](CC(=O)O)C(=O)N1CCC[C@H]1C(=O)N[C@@H](Cc1c[nH]c2ccccc12)C(=O)NCC(=O)N[C@H](C(=O)N[C@@H](CCCCN)C(=O)N[C@@H](Cc1ccc(O)cc1)C(=O)N[C@@H](Cc1c[nH]c2ccccc12)C(=O)N[C@@H](Cc1ccc(O)cc1)C(=O)NCC(=O)NCC(=O)NCC(=O)N[C@@H](CO)C(=O)N[C@H](CCCCN)C(=O)N[C@H](CCCCN)C(=O)N[C@H](CCCCN)C(=O)N[C@@H](CCCCNC(=O)CCCC[C@@H]1SC[C@@H]2NC(=O)N[C@@H]21)C(N)=O)C(C)C` [W10Y] (Ac-YEQDPWGVKYWYGGGS[dK][dK][dK]K(Biotin)-NH2): “did not confer protection at the W10/W11 site”; `CC(=O)N[C@@H](Cc1ccc(O)cc1)C(=O)N[C@@H](CCC(=O)O)C(=O)N[C@@H](CCC(N)=O)C(=O)N[C@@H](CC(=O)O)C(=O)N1CCC[C@H]1C(=O)N[C@@H](Cc1c[nH]c2ccccc12)C(=O)NCC(=O)N[C@H](C(=O)N[C@@H](CCCCN)C(=O)N[C@H](Cc1c[nH]c2ccccc12)C(=O)N[C@@H](Cc1c[nH]c2ccccc12)C(=O)N[C@@H](Cc1ccc(O)cc1)C(=O)NCC(=O)NCC(=O)NCC(=O)N[C@@H](CO)C(=O)N[C@@H](CCCCN)C(=O)N[C@@H](CCCCN)C(=O)N[C@@H](CCCCN)C(=O)N[C@@H](CCCCNC(=O)CCCC[C@@H]1SC[C@@H]2NC(=O)N[C@@H]21)C(N)=O)C(C)C` [W10w] (Ac-YEQDPWGVK[dW]WYGGGSKKKK(Biotin)-NH2): “effective protection against endolytic cleavage at the W10/W11 site”. Turning to `CC(=O)N[C@@H](Cc1ccc(O)cc1)C(=O)N[C@@H](CCC(=O)O)C(=O)N[C@@H](CCC(N)=O)C(=O)N[C@@H](CC(=O)O)C(=O)N1CCC[C@H]1C(=O)N[C@@H](Cc1c[nH]c2ccccc12)C(=O)NCC(=O)N[C@H](C(=O)N[C@@H](CCCNC(=N)N)C(=O)N[C@@H](Cc1ccc(O)cc1)C(=O)N[C@@H](Cc1c[nH]c2ccccc12)C(=O)N[C@H](Cc1ccc(O)cc1)C(=O)NCC(=O)NCC(=O)NCC(=O)N[C@@H](CO)C(=O)N[C@H](CCCCN)C(=O)N[C@H](CCCCN)C(=O)N[C@H](CCCCN)C(=O)N[C@@H](CCCCNC(=O)CCCC[C@@H]1SC[C@@H]2NC(=O)N[C@@H]21)C(N)=O)C(C)C` [Y12y] (Ac-YEQDPWGVRYW[dY]GGGS[dK][dK][dK]K(Biotin)-NH2), the “protection against endolytic cleavage” value in data set [1] is on record as “did not improve serum stability at the W10/W11 site”.

As for “CGYEQDPWGVRYWYGCkkk(k(N3)-sulfoCy5) (disulfide) [Cyclic M2pep(RY)-sulfoCy5]”, in data set [2], the “intratumoral selectivity to M2-like TAMs over M1-like TAMs and CD11b- cells” value was “selectivity to M2-like TAMs over M1-like TAMs and non-TAM CD11b^- cells was observed”; the “intratumoral uptake in M2-like TAMs (flow cytometry)” value was “significantly higher uptake in M2-like TAMs compared to M2pep-sulfoCy5”. Further, the “intratumoral accumulation in M2-like TAMs (flow cytometry)” value in data set [3] was “accumulated preferentially in M2-like TAMs”.

For “YEQDPWGVKWWYGGGSKKK(k(N3)-sulfoCy5) [M2pep-sulfoCy5]”, in data set [2], the “intratumoral selectivity to M2-like TAMs over M1-like TAMs and CD11b- cells” value was “selectivity to M2-like TAMs over M1-like TAMs and non-TAM CD11b^- cells was observed”.

These data come from paper PMC4924508 (Theranostics, 2016).
